The text below walks through data of publication PMC4935662 (Molecular pharmaceutics, 2016).

For series [1] the following is noted: cited from earlier work.
Series [2] has as its system blood-brain barrier (BBB). The series is described as follows: In situ rat brain perfusion of Gd-DTPA, quantitative T1 mapping MRI. The settings on record: Gd-DTPA 0.6 mmol/kg, brain-ventral. The format is in vivo, Sprague-Dawley rats. In outline:
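Adult male Sprague-Dawley rats (250–350 g). A 10-sec saline post-perfusion wash followed. Sacrificed animals underwent quantitative T1 mapping MRI at room temperature; R1 = 1/T1 was taken per brain region.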

For series [3] the following is noted: single administration at 1.0 mmol/kg in rats; cited from earlier work.
For series [4], the system named is blood-brain barrier (BBB). The settings on record: cited from earlier work.

With `CC[C@@]1(O)C(=O)OCc2c1cc1n(c2=O)Cc2cc3ccccc3nc2-1` [CPT, camptothecin], the “time of conversion to the CPT-carboxylate form” value in series [1] (phosphate-buffered saline solution containing 4% human plasma) is on record as 11 min. The “pH below which the lactone group is stable” value in series [1] (undergoes lactone hydrolysis to CPT-carboxylate at pH 7.4, no reference given) is on record as < 5.5.

Consider `O=C([O-])CN(CCN(CC(=O)[O-])CC(=O)O)CCN(CC(=O)[O-])CC(=O)O.[Gd+3]` [Gd-DTPA, gadolinium-diethylenetriaminepentaacetate], for which the “R1 values, Gd-DTPA in presence of HAV6 compared to Gd-DTPA and vehicle” value in series [2] (HAV6 1.0 mM, olfactory bulb, hippocampus, cerebellum, deep-rostral, deep-caudal regions) was “more significantly increased R1 values”. Further, the “R1 values, Gd-DTPA and vehicle compared to vehicle only” value in series [2] (cortex, deep-caudal) was “increased R1 values”. For the same compound, in series [3], the “tolerability / organ toxicity” value was “well tolerated without any organ toxicity”.

Regarding Ac-SHAVSS-NH2 [HAV6, Ac-SHAVSS-NH2], the “brain delivery of IRdye 800cw-PEG delivered 1 h after administration of peptide” value in series [4] (25 kDa IRdye 800cw-PEG) is “no enhancement of brain delivery”. In series [4] (Balb/c mice), the “duration of BBB opening” value is recorded as “less than 1 h”.
